From ChEMBL document CHEMBL5252514, “Conopeptide-Derived κ-Opioid Agonists (Conorphins): Potent, Selective, and Metabolic Stable Dynorphin A Mimetics with Antinociceptive Properties” (J Med Chem, 2016)
Active and inactive are the calls of the source. The calls are words filed in the database; no cut-off is given here. Where a SMILES comes first, the peptide text is derived from it.

Tests used:
[1] = Metabolic stability in Wistar rat plasma assessed as half life by HPLC analysis; assay type: ADME, cell-free
How it was run: (§1)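 Peptide at 1 mg/mL in sterile PBS pH 7.4 was mixed 1:1 with thawed, centrifuged Wistar rat plasma supernatant and incubated at 37°C in triplicate. Samples at 0, 1, 2, 3, 4, 6 and 24 h were quenched with acetonitrile and then 2% TFA/water, and analysed by HPLC with inline electrospray MS.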

[2] = target: T1, Kappa-type opioid receptor (Homo sapiens, UniProt P41145); experiment: Agonist activity at human kappa opioid receptor expressed in CHO-K1 cells assessed as inhibition of forskolin-stimulated cAMP production incubated for 30 mins by LANCE cAMP assay; assay type: cell-based
T1 sequence (P41145 whole entry): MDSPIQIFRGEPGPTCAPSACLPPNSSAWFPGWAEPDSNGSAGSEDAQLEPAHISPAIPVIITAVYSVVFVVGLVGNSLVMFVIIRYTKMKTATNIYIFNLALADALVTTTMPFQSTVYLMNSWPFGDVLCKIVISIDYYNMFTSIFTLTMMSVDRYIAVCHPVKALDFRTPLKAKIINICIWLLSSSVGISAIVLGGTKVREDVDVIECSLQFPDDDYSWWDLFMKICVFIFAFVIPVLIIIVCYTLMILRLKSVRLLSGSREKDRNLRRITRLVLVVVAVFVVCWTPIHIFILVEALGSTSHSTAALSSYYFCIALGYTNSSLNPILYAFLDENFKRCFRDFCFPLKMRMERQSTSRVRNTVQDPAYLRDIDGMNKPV
How it was run: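 Transiently KOR-transfected CHO-K1 cells taken 24 h post-transfection, 3,000 cells/well in HBSS stimulation buffer (0.1% BSA, 0.5 mM IBMX, 5 mM HEPES, pH 7.4). Forskolin (1 µM final) and ligand added, then 30 min at RT. LANCE Eu-cAMP tracer/anti-cAMP TR-FRET read after 1 h at RT. Sigmoidal dose-response fit.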

[3] = target: T1, Kappa-type opioid receptor; experiment: Agonist activity at human kappa opioid receptor expressed in CHO-K1 cells assessed as ERK phosphorylation incubated for 2 hrs by Alphascreen surefire method; assay type: cell-based
How it was run: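 CHO-K1 cells transiently transfected with KOR plasmid, harvested 24 h later, plated at 50,000 cells/well and settled 24 h, then serum-starved 12 h. Ligands in serum-free medium applied 10 min at room temperature. Lysates read by AlphaScreen SureFire phospho-ERK1/2 after 2 h at 37 °C. Curves fitted by sigmoidal dose-response.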

[4] = species on record: Homo sapiens; experiment: Selectivity ratio, ratio of Ki for human KOR to Ki for human NOP
[5] = species on record: Homo sapiens; experiment: Selectivity ratio, ratio of Ki for human KOR to Ki for human DOR
[6] = target: T1, Kappa-type opioid receptor; experiment: Displacement of [3H]U69593 from human kappa opioid receptor expressed in CHO-K1 cells incubated for 1 hr by 1450 microbeta scintillation counter analysis; assay type: cell-based
How it was run: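 Membranes from transiently KOR-transfected CHO-K1 cells (~2 µg/well) used in SPA with 3H-U69,593 (1 nM). Competitor ranged 1 pM–10 µM in 50 mM Tris-HCl pH 7.4, 5 mM MgCl2, 0.1% BSA. Incubated 1 h at room temperature with shaking. Nonspecific binding defined with 10 µM dynorphin A. Sigmoidal dose-response fit; at least three independent experiments in triplicate.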

[7] = species on record: Homo sapiens; experiment: Selectivity ratio, ratio of Ki for human KOR to Ki for human MOR
[8] = Metabolic stability in Wistar rat plasma assessed as UrrQ[CHA] formation by measuring relative abundance measuring after 120 mins by HPLC analysis relative to control; assay type: ADME, cell-free; details: 2 h; how it was run: as §1
[9] = Metabolic stability in Wistar rat plasma assessed as UrrQ[CHA]CC formation by measuring relative abundance measuring after 120 mins by HPLC analysis relative to control; assay type: ADME, cell-free; details: 2 h; how it was run: as §1
[10] = system: Mus musculus; experiment: Antinociceptive activity against C57BL/6 mouse model of TNBS induced chronic visceral hypersensitivity assessed as inhibition of colonic nociceptor mechanosensitivity at 1000 nM, administered topically on colon mucosal surface for 28 days; assay type: functional, organism-based; details: time 28.0 day
How it was run: (§2)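 Ex vivo single-unit extracellular recording of splanchnic colonic afferents from healthy C57BL/6 mice or CVH mice (28 days after TNBS, inflammation resolved). Baseline mechanosensitivity was measured with a 2 g von Frey probe applied 3 s to the receptive field, repeated 3–4 times 10 s apart. KOR agonist was applied to the mucosal surface for 5 min per concentration inside a small metal ring, then mechanosensitivity was re-tested.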

[11] = system: Mus musculus; experiment: Antinociceptive activity against C57BL/6 mouse model of TNBS induced chronic visceral hypersensitivity assessed as inhibition of colonic nociceptor mechanosensitivity at 1000 nM, administered topically on colon mucosal surface for 28 days in presence of norbinaltorphimine; assay type: functional, organism-based; details: time 28.0 day; how it was run: as §2
[12] = system: Mus musculus; experiment: Antinociceptive activity against C57BL/6 mouse assessed as inhibition of colonic nociceptor mechanosensitivity at 1 to 1000 nM, administered topically on colon mucosal surface for 28 days; assay type: functional, organism-based; details: dose 1-1000 nM, time 28.0 day; how it was run: as §2
[13] = Metabolic stability in Wistar rat plasma assessed as BzPrrQ[CHA]CC formation by measuring relative abundance measuring after 360 mins by HPLC analysis relative to control; assay type: ADME, cell-free; details: 6 h; how it was run: as §1
[14] = Metabolic stability in Wistar rat plasma assessed as compound remaining measured after 24 hrs by HPLC analysis; assay type: ADME, cell-free; details: read-out: Stability; how it was run: as §1
[15] = Metabolic stability in Wistar rat plasma assessed as UrrQ[CHA][PEN]C formation by measuring relative abundance measuring after 3600 mins by HPLC analysis relative to control; assay type: ADME, cell-free; details: 60 h
[16] = Metabolic stability in Wistar rat plasma assessed as BzPrrQ[CHA][PEN]C formation by measuring relative abundance measuring after 3600 mins by HPLC analysis relative to control; assay type: ADME, cell-free; details: 60 h
[17] = Metabolic stability in Wistar rat plasma assessed as URR formation by measuring relative abundance measuring after 60 mins by HPLC analysis relative to control; assay type: ADME, cell-free; details: 1 h; how it was run: as §1
[18] = Metabolic stability in Wistar rat plasma assessed as Q[CHA]CC formation by measuring relative abundance measuring after 60 mins by HPLC analysis relative to control; assay type: ADME, cell-free; details: 1 h; how it was run: as §1
[19] = Metabolic stability in Wistar rat plasma assessed as URRQ[CHA] formation by measuring relative abundance measuring after 60 mins by HPLC analysis relative to control; assay type: ADME, cell-free; details: 1 h; how it was run: as §1

Compound	half-life [1] [min]	EC50 [2] [nM]	EC50 [3] [nM]	Ratio Ki [4]	Ratio Ki [5]	Ki [6] [nM]	Ratio Ki [7]	further results
CC[C@H](C)[C@H](NC(=O)[C@H](CCC(N)=O)NC(=O)[C@H](CCCNC(=N)N)NC(=O)[C@H](CCCNC(=N)N)NC(=O)[C@@H]1CSSC[C@H](NC(=O)[C@@H]2CCC(=O)N2)C(=O)N1)C(=O)N[C@H]1CSSC[C@@H](C(N)=O)NC1=O (HELM PEPTIDE1{[Glp].C.C.R.R.Q.I.C.C.[am]}$PEPTIDE1,PEPTIDE1,2:R3-3:R3|PEPTIDE1,PEPTIDE1,8:R3-9:R3$$$V2.0)	15	11.5	5860	> 630	> 630	67.5	> 630	
N=C(N)NCCC[C@@H](NC(=O)[C@@H]1CCC(=O)N1)C(=O)N[C@H](CCCNC(=N)N)C(=O)N[C@@H](CCC(N)=O)C(=O)N[C@@H](CC1CCCCC1)C(=O)N[C@H]1CSSC[C@@H](C(N)=O)NC1=O	360	12.6	1100	> 10000	> 10000	3.9	> 10000	Activity [8]: 0.1; Activity [9]: 1
N=C(N)NCCC[C@@H](NC(=O)[C@@H](CCCNC(=N)N)NC(=O)[C@@H]1CCCN1C(=O)c1ccccc1)C(=O)N[C@@H](CCC(N)=O)C(=O)N[C@@H](CC1CCCCC1)C(=O)N[C@H]1CSSC[C@@H](C(N)=O)NC1=O	240	0.41	0.36	> 45000	> 250000	0.25	> 250000	inhibition [10]: Dose-Dependent Effect; inhibition [11]: inactive; inhibition [12]: inactive; Activity [13]: 1
CC[C@H](C)[C@H](NC(=O)[C@H](CCC(N)=O)NC(=O)[C@H](CCCNC(=N)N)NC(=O)[C@H](CCCNC(=N)N)NC(=O)[C@@H]1CSSC[C@H](NC(=O)[C@@H](N)CC(N)=O)C(=O)N1)C(=O)N[C@H]1CSSC[C@@H](C(N)=O)NC1=O (HELM PEPTIDE1{N.C.C.R.R.Q.I.C.C.[am]}$PEPTIDE1,PEPTIDE1,2:R3-3:R3|PEPTIDE1,PEPTIDE1,8:R3-9:R3$$$V2.0)	15	9450	9850	> 630	> 630	80	> 630	
CC1(C)SSC[C@@H](C(N)=O)NC(=O)[C@H]1NC(=O)[C@H](CC1CCCCC1)NC(=O)[C@H](CCC(N)=O)NC(=O)[C@@H](CCCNC(=N)N)NC(=O)[C@@H](CCCNC(=N)N)NC(=O)[C@@H]1CCC(=O)N1		10.5	450	> 25000	> 1200	1.3	> 39000	remaining at 24 h [14]: 100%; Activity [15]: 1
CC1(C)SSC[C@@H](C(N)=O)NC(=O)[C@H]1NC(=O)[C@H](CC1CCCCC1)NC(=O)[C@H](CCC(N)=O)NC(=O)[C@@H](CCCNC(=N)N)NC(=O)[C@@H](CCCNC(=N)N)NC(=O)[C@@H]1CCCN1C(=O)c1ccccc1						1140		Activity [16]: 1; remaining at 24 h [14]: 95%
N=C(N)NCCC[C@H](NC(=O)[C@@H]1CCC(=O)N1)C(=O)N[C@@H](CCCNC(=N)N)C(=O)N[C@@H](CCC(N)=O)C(=O)N[C@@H](CC1CCCCC1)C(=O)N[C@H]1CSSC[C@@H](C(N)=O)NC1=O	90	15.2	1580	> 10000	> 10000	6.7	> 10000	Activity [17]: 0.01; Activity [18]: 0.01; Activity [19]: 0.1
N=C(N)NCCC[C@@H](NC(=O)[C@H]1NCCc2ccccc21)C(=O)N[C@H](CCCNC(=N)N)C(=O)N[C@@H](CCC(N)=O)C(=O)N[C@@H](CC1CCCCC1)C(=O)N[C@H]1CSSC[C@@H](C(N)=O)NC1=O	45					1.18		
CC[C@H](C)[C@H](NC(=O)[C@H](CCC(N)=O)NC(=O)[C@H](CCCNC(=N)N)NC(=O)[C@H](CCCNC(=N)N)NC(=O)[C@@H]1CCC(=O)N1)C(=O)N[C@H]1CSSC[C@@H](C(N)=O)NC1=O (HELM PEPTIDE1{[Glp].R.R.Q.I.C.C.[am]}$PEPTIDE1,PEPTIDE1,6:R3-7:R3$$$V2.0)	180	1.9	7490	> 250	> 250	191	> 250	
N=C(N)NCCC[C@@H](NC(=O)c1cc2ccccc2cc1N)C(=O)N[C@H](CCCNC(=N)N)C(=O)N[C@@H](CCC(N)=O)C(=O)N[C@@H](CC1CCCCC1)C(=O)N[C@H]1CSSC[C@@H](C(N)=O)NC1=O	60					0.64		
N=C(N)NCCC[C@H](NC(=O)[C@@H]1CCC(=O)N1)C(=O)N[C@H](CCCNC(=N)N)C(=O)N[C@@H](CCC(N)=O)C(=O)N[C@@H](CC1CCCCC1)C(=O)N[C@H]1CSSC[C@@H](C(N)=O)NC1=O	1200					16.1		
N=C(N)NCCC[C@@H](NC(=O)[C@@H](CCCNC(=N)N)NC(=O)[C@@H]1CCCN1C(=O)c1ccc2ccccc2c1)C(=O)N[C@@H](CCC(N)=O)C(=O)N[C@@H](CC1CCCCC1)C(=O)N[C@H]1CSSC[C@@H](C(N)=O)NC1=O	30					0.07		
N=C(N)NCCC[C@@H](NC(=O)[C@@H](CCCNC(=N)N)NC(=O)[C@@H]1CCCN1C(=O)c1ccccc1)C(=O)N[C@@H](CCC(N)=O)C(=O)N[C@H](C(=O)N[C@H]1CSSC[C@@H](C(N)=O)NC1=O)C1CCCCC1	1200	0.39	0.62	> 125000	> 125000	0.48	> 125000	
N=C(N)NCCC[C@@H](NC(=O)[C@@H](CCCNC(=N)N)NC(=O)[C@@H]1CCCN1C(=O)c1ccc2ccccc2c1)C(=O)N[C@@H](CCC(N)=O)C(=O)N[C@@H](CC1CCCCC1)C(=O)N[C@H]1CSSC[C@@H](C(=O)O)NC1=O	30					229		
N=C(N)NCCC[C@@H](NC(=O)[C@@H](CCCNC(=N)N)NC(=O)[C@@H]1CCCN1C(=O)c1ccc(Cl)cc1)C(=O)N[C@@H](CCC(N)=O)C(=O)N[C@@H](CC1CCCCC1)C(=O)N[C@H]1CSSC[C@@H](C(N)=O)NC1=O	60					0.13		
N=C(N)NCCC[C@@H](NC(=O)[C@@H]1Cc2ccccc2CN1)C(=O)N[C@H](CCCNC(=N)N)C(=O)N[C@@H](CCC(N)=O)C(=O)N[C@@H](CC1CCCCC1)C(=O)N[C@H]1C[Se][Se]C[C@@H](C(N)=O)NC1=O	360					2.4		
